High-throughput results (PubChem BioAssay)
Wnt bcat act: Wnt/beta-catenin pathway activators, primary screen, cell-based, plate reader, single point; Wnt/beta-catenin reporter cell assay, activator; activation, % at 9.35 µM; actives 1.2% (n = 300,000); AID 743398, 2014; in the data active = activation above about 30%, passing the limit was not always enough
NSD2 inh: NSD2 histone methyltransferase inhibitors, primary screen, biochemical, AlphaScreen, single concentration, set 2; Histone-lysine N-methyltransferase NSD2 (Homo sapiens), O96028; NSD2 peptide methylation, 120 min; inhibition, % at 12.5 µM; actives 0.54% (n = 310,000); AID 743445, 2014; in the data active = inhibition above about 50%
Target sequence (O96028 whole entry, looked up): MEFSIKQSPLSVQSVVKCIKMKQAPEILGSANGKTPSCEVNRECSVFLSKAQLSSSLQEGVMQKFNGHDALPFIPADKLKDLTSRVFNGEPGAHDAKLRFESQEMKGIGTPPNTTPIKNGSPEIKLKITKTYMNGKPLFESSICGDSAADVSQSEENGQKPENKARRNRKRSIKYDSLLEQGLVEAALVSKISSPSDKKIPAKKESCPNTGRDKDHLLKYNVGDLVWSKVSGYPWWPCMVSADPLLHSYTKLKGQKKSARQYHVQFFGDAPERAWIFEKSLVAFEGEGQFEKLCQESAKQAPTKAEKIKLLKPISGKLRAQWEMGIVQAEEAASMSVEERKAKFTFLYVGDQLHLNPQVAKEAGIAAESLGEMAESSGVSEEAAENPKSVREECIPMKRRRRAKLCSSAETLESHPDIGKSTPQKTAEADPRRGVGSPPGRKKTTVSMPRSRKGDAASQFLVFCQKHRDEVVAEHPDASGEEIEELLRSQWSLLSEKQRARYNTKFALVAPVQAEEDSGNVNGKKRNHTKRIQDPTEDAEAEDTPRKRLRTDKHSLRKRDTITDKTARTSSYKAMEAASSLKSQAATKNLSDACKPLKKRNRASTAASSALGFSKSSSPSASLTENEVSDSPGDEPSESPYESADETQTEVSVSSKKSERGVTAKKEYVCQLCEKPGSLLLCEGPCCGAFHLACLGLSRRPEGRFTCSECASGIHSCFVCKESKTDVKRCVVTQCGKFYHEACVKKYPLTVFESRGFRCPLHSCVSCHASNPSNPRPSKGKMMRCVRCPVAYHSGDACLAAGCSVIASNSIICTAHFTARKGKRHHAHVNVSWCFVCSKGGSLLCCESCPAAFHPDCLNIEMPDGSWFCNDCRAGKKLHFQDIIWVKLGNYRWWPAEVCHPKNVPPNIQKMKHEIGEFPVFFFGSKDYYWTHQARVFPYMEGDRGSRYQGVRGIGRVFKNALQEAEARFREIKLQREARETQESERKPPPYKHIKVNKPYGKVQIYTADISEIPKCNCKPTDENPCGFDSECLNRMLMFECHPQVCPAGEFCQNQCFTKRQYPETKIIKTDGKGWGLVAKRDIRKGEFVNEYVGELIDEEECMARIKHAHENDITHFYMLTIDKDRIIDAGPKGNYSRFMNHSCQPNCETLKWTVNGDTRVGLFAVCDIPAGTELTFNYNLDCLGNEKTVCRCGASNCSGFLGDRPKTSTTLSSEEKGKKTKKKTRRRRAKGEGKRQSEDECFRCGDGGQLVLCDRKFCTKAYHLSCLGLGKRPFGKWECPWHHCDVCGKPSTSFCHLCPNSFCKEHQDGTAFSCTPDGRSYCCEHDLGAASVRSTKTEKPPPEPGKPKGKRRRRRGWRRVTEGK
Xi reactivation: activators of inactive X chromosome reactivation, primary screen, imaging, XiGFP fibroblasts, GFP high-content imaging, set 2 | XiGFP mouse fibroblasts, % GFP-positive cells imaging, 3 d; cells co-treated with 5-aza-dC sensitizer; scaled so ellipticine positive control = 100% | activation, % at 7.58 µM | actives 0.055% (n = 360,000) | AID 743238, 2013;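 active = mean normalized replicate activation at least 10% and every replicate at or above 10%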
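Material: SV40-immortalized XiGFP fibroblast cells, line 68-5-11 | Buffer or medium: DMEM containing 5-aza-dC | Dosing: One concentration, pinned | Times: 3 d treatment, 15 min room-temperature fixation | Controls: Ellipticine 6 µM positive control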
MITF act: activators of MITF-driven TRPM1 promoter reporter, primary screen, cell-based, SK-MEL-5, luciferase, single point | activation, % at 12.5 µM | actives 0.75% (n = 300,000) | SK-MEL-5 TRPM1-promoter luciferase, 24 h; % of positive control, neutral wells = 0;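 active = mean activation of at least 80% with every replicate also reaching 80%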
Casp6 inh: human caspase-6 inhibitors, primary screen, biochemical, VEID-R110 fluorescence, single point, set 2; purified caspase-6, Z-VEID-R110 cleavage fluorescence; inhibition, % at 12.5 µM; actives 0.53% (n = 350,000); AID 686996, 2013;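 active = mean inhibition across replicates at least about 35%, with every replicate also reaching that limit, limit read from the data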
esBAF inh: Bmi1 luciferase reporter increase in mESCs, primary screen, esBAF inhibitor project, mouse ES cells, Bmi1 luciferase knock-in, single point; 24 h; 100% = twice the neutral-well signal; reporter increase, % at 12.5 µM; actives 2% (n = 350,000); AID 602393, 2012; in the data active = activation above about 40%;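 note: a rise in the Bmi1 reporter signal indicates esBAF inhibition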
Alpha artifact: AlphaScreen signal interference with preloaded methylated product, dose response, artefact control for NSD2 inhibitor project, biochemical, cherry-picked samples | shares compounds with NSD2 inh | AlphaScreen artifact counterscreen, preloaded methylated H4 peptide | AC35, µM (doses to about 10 µM) | actives 9.4% (n = 1,500); call rule not given here
Large screens that a line does not name were inactive (follow-up assays come after a bar, where shown). Rows were chosen to be rich in hits. Some 3% of all compounds tested hit in one or more screens of this group.

CC1CN(C(=O)COC(=O)/C=C/c2ccccc2)CC(C)O1 (configuration not stated)	NSD2 inh 60.8 (no result: MITF act) | Alpha artifact inactive
CO[C@@H]1CN(C)C(=O)c2cc(NC(=O)CC(F)(F)F)ccc2OC[C@H](C)N(S(=O)(=O)c2cn(C)cn2)C[C@@H]1C	none (no result: Wnt bcat act, NSD2 inh, MITF act, esBAF inh)
O=C(/C=C/c1ccc(Cl)cc1Cl)c1ccc[nH]1	none (no result: Wnt bcat act)
O=C(CCCN1C(=O)/C(=C\c2cccs2)SC1=S)Nc1cccc(C(=O)O)c1	none (no result: esBAF inh)
Cc1ncc(CO)c2c1Oc1nc(-c3ccccc3)nc(SCC(=O)N3CCOCC3)c1C2	NSD2 inh 79 | Alpha artifact inactive
O=C(c1ccc(F)cc1)c1c[nH]c(C(=O)NCC2CCCO2)c1 (configuration not stated)	none (no result: Wnt bcat act, Xi reactivation, MITF act, Casp6 inh, esBAF inh)
Cc1cc(NC(=O)CSCC(=O)NCc2cccc(C(F)(F)F)c2)no1	none (no result: esBAF inh)
CCN1CC2CCCC3(C1)C(=O)NC1(CCCCC1)N=C23 (configuration not stated)	NSD2 inh 56.0 (no result: Xi reactivation, Casp6 inh) | Alpha artifact inactive
Fc1ccc(CSc2ccc(-c3ccco3)nn2)cc1	none (no result: esBAF inh)
CN1c2ccccc2N(C)C1(C)c1ccccc1	NSD2 inh 54 (no result: Wnt bcat act, esBAF inh) | Alpha artifact inactive
Cc1ccc(C(=O)N2c3ccccc3CC2C)o1 (configuration not stated)	none
N/C(CC(=O)Nc1ccc(F)c(Cl)c1)=N\OC(=O)c1cccs1	none (no result: MITF act, esBAF inh)
CCN(CC)CCNc1cc(C)nc2c1C(=O)C(=O)C=C2N1CCCCC1	NSD2 inh 118 | Alpha artifact inactive
COc1ccc2c(C#N)c3ccccn3c2c1	NSD2 inh 52, Casp6 inh 62 | Alpha artifact inactive
CC[n+]1c(/C=C/c2c[nH]c3ccccc23)ccc2cc(C)ccc21	NSD2 inh 108, Xi reactivation 103 (no result: esBAF inh) | Alpha artifact inactive
CCCCNC(=O)c1cc(-c2ccc3c(c2)OCO3)on1	none
COc1ccccc1NC(=O)N1CC(=O)N2[C@H](CO)[C@@H](c3ccc(-c4ccccc4)cc3)[C@H]2C1	none (no result: Wnt bcat act, NSD2 inh, MITF act, esBAF inh)
Cc1ccc(S(=O)(=O)N2CCCC(N3CCOCC3)C2)cc1Cl (configuration not stated)	NSD2 inh 53 (no result: MITF act) | Alpha artifact inactive
Cc1ccc(N2C(=O)N(CC(=O)Nc3ccc(C)cc3[N+](=O)[O-])C(=O)C2C)cc1 (configuration not stated)	none
O=C(CSc1ccc(Cl)cc1)Nc1cc(-c2nc3ncccc3o2)ccc1Cl	NSD2 inh 50.9 (no result: MITF act, esBAF inh) | Alpha artifact inactive
CCNC(=O)Cc1ccc(NS(=O)(=O)c2ccc(F)cc2)cc1	NSD2 inh 109 (no result: Wnt bcat act, Xi reactivation, Casp6 inh) | Alpha artifact inactive
CCCc1cc(=O)n(-c2nc3ccccc3s2)[nH]1	NSD2 inh 79 | Alpha artifact inactive
Cc1ccc(S(=O)(=O)/N=C2/NC(=O)/C(=C\c3cc(Br)cc(Br)c3O)S2)cc1	NSD2 inh 109 (no result: Wnt bcat act, Xi reactivation, Casp6 inh) | Alpha artifact inactive
COc1ccccc1OCC(=O)Nc1ccc(S(=O)(=O)N2CCCC2)cc1	NSD2 inh 69.5 | Alpha artifact inactive
CCNC(=O)c1ccc(CSc2nc3ccccc3s2)cc1	none (no result: esBAF inh)
C[n+]1ccc(/C=C/c2ccccc2O)c2ccccc21	NSD2 inh 50.4 (no result: esBAF inh) | Alpha artifact inactive
O=C(NC1CCCCC1)c1ccc(S(=O)(=O)NCc2ccco2)cc1	NSD2 inh 55 (no result: Wnt bcat act, Xi reactivation, Casp6 inh) | Alpha artifact inactive
Cc1nc([N+](=O)[O-])c(C(=O)OCc2ccccc2F)n1C	NSD2 inh 53.9 (no result: esBAF inh) | Alpha artifact inactive
Cc1c2ccccc2nc2c(F)c(NCCO)c(F)c(F)c12	none (no result: Casp6 inh, esBAF inh)
CCCCN(C(=O)c1cccc(N2C(=O)c3ccccc3C2=O)c1)c1c(N)n(CC(C)C)c(=O)[nH]c1=O	none
COC(=O)CCCC(=O)NC1CC(C)(C)Cc2c1cnn2-c1ccc(C)cc1 (configuration not stated)	NSD2 inh 54.5 | Alpha artifact inactive
CC(C)CC#Cc1ccc2c(c1)O[C@@H](CN(C)Cc1ccccn1)[C@H](C)CN([C@@H](C)CO)S2(=O)=O	none (no result: Wnt bcat act, NSD2 inh, MITF act)
O=C(N[C@@H]1CC[C@@H](CCNC(=O)C2CCC2)O[C@H]1CO)c1ccccn1	none (no result: Wnt bcat act, NSD2 inh, MITF act)
O=C(NC1CCCCCC1)C(=O)NC1CC1	none (no result: MITF act)
N=C1C(c2nc(-c3ccc(F)cc3)cs2)=C(O)CN1Cc1ccc(Cl)cc1	NSD2 inh 128 (no result: Wnt bcat act, Xi reactivation, Casp6 inh) | Alpha artifact inactive
COc1c(F)c(F)c(C(=O)Nc2cccc(Cl)c2N2CCOCC2)c(F)c1F	NSD2 inh 56.4 (no result: Xi reactivation, Casp6 inh) | Alpha artifact inactive
N#C/C(C(N)=O)=c1/ccc2c(c1)N1C3=C(CCCC3)CC3CCCCC31N=2 (configuration not stated)	NSD2 inh 50 (no result: Xi reactivation, MITF act, Casp6 inh) | Alpha artifact 5.5µM
CC(C)(C)NC(=O)COC(=O)c1ccc2c(c1)C(=O)N(Cc1ccco1)C2=O	NSD2 inh 75 | Alpha artifact inactive
COc1cccc(NC(=O)N(C)C[C@H]2Oc3cc(C#CC4(O)CCCC4)ccc3S(=O)(=O)N([C@@H](C)CO)C[C@@H]2C)c1	none (no result: Wnt bcat act, NSD2 inh, MITF act)
CCCNC(=O)N1CC2(CCN(C(=O)Nc3cccc(F)c3)CC2)c2c(n(C)c3cc(OC)ccc23)[C@@H]1CO	none (no result: Wnt bcat act, NSD2 inh, MITF act, esBAF inh)
CC1=NN(C(N)=S)C(=O)C1N=Nc1ccc(S(N)(=O)=O)cc1 (configuration not stated)	none
Cc1[nH][nH]c(=O)c1C(c1c(C)[nH][nH]c1=O)c1cn(Cc2ccccc2Cl)c2ccccc12	NSD2 inh 114.9 (no result: Casp6 inh, esBAF inh) | Alpha artifact inactive
CS(=O)(=O)N1[C@@H]2c3ccc(C4=CCCC4)c(=O)n3C[C@@H]2[C@@H](CO)[C@@H]1C(=O)NCCc1ccncc1	none (no result: Wnt bcat act, NSD2 inh, MITF act)
CCOC(=O)c1c(C)[nH]c(C)c1C(=O)CSc1nc2ccccc2[nH]1	none (no result: Casp6 inh, esBAF inh)
COc1cccc(C(=O)Nc2ccc3ccccc3c2)c1	none (no result: MITF act)
COC(=O)c1sc(S(=O)(=O)Nc2ccc(C)c(C)c2)c(C(=O)OC)c1C	NSD2 inh 50 (no result: esBAF inh) | Alpha artifact inactive
COc1ccc(NC(=O)Nc2ccc3c(c2)[C@H]2C[C@@H](CC(=O)N(C)C)O[C@@H](CO)[C@H]2O3)cc1	none (no result: Wnt bcat act, NSD2 inh, MITF act)
O=C1NN(c2ccc(Cl)cc2)C(=O)/C1=C\c1ccc(-c2cccc(C(=O)O)c2)o1	NSD2 inh 53.8, Casp6 inh 73.3 (no result: esBAF inh) | Alpha artifact inactive
O=C(O)CCSc1ncnc2sc(-c3ccccc3)cc12	none
